In ChEMBL document CHEMBL5053483, “Structure-Activity Relationship Study of Dexrazoxane Analogues Reveals ICRF-193 as the Most Potent Bisdioxopiperazine against Anthracycline Toxicity to Cardiomyocytes Due to Its Strong Topoisomerase IIβ Interactions” (J Med Chem, 2021) one finds Activity, IC50 and EC50 data, which are given here for 5 molecules.

pEC50, pIC50: −log10 of the molar value. Calls of active or inactive are those of the source. The calls are words filed in the database; no cut-off is given here.

For data set [1], the system named is Neonatal ventricular cardiomyocytes. Nature of the data set: (§1) Cardioprotective activity against DAU-induced cardiotoxicity in Wistar rat neonatal ventricular cardiomyocytes preincubated for 3 hrs followed by DAU addition for 3 hrs and further incubated for 48 hrs in drug free medium by LDH assay. The class given is functional, tissue-based. To be noted: time 6.0 hrs. The gist of the method: (§2)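 Neonatal rat ventricular cardiomyocytes from collagenase II digests, preplated 2 h, 400 000 cells/well. Kept in serum- and pyruvate-free DMEM/F12. Cells pretreated 3 h with compound (10–100 μM), then co-incubated 3 h with 1.2 μM daunorubicin or without it. After 48 h in drug-free medium, LDH released to the medium was measured at 340 nm as percent of total LDH; four experiments.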

Data set [2] relates to HL-60. Nature of the data set: Antiproliferative activity against human HL-60 cells after 72 hrs by XTT assay. The note with it: HL-60, 72 h. Format: functional, cell-based. The gist of the method:
(§3)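 HL-60 (ATCC) grown in RPMI-1640 with 10% FBS and antibiotics at 37 °C, 5% CO2. Seeded at 10 000 cells/well, exposed to compound for 72 h. XTT/PMS (1 mg/mL XTT, 50 μM PMS in PBS) added, absorbance read at 450 nm after 4 h. Results as percent of DMSO control; four independent experiments.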
A general note: Tetrazolium dyes change colour on reduction, which living cells bring about.

Data set [3] in a line: Cytotoxicity against Wistar rat neonatal ventricular cardiomyocytes at 1.2 uM by LDH assay. The class given is tissue-based. The gist of the method:
as §2

Data set [4] is described as follows: as §1. The class given is functional, tissue-based. In a few lines: as §2
Another data set deals with DNA topoisomerase 2-beta (Homo sapiens, UniProt Q02880). Nature of the data set: Inhibition of human TOP2B assessed as reduction in […] using kDNA as substrate incubated for 30 min. In a few lines:
(§4)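 Recombinant human TOP2A or TOP2B incubated with kDNA for 30 min at 37 °C. Buffer: 55 mM Tris-HCl pH 7.5, 135 mM NaCl, 10 mM MgCl2, 5 mM DTT, 0.1 mM EDTA, 3 mM ATP, 100 μg/mL BSA, 1% final DMSO. Compounds tested at 1–1000 μM. Products resolved on 1% agarose, SYBR Safe stained. Signal normalized to the untreated control on the same gel; three measurements.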

The nature of data set [5]: Metal chelating activity assessed as displacement of Fe3+ from DAU-Fe3+ complex measured for 10 mins by spectrophotometric method. The gist of the method:
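DAU–Fe3+ complex (3:1) placed in 50 mM Tris/150 mM KCl, pH 7.4, room temperature, at 45 μM DAU and 15 μM Fe3+ final. After 3 min of equilibration, compound (100 μM) was added, with EDTA or SIH as reference chelators. Absorbance at 600 nm followed for 10 min, and the endpoint absorbance was compared.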

Data set [6] addresses DNA topoisomerase 2-alpha (Homo sapiens, UniProt P11388). Nature of the data set: Inhibition of human TOP2A assessed as reduction in […] using kDNA as substrate incubated for 30 min. In a few lines: as §4
Data set [7] concerns HL-60. Nature of the data set: Antiproliferative activity against human HL-60 cells at 100 uM after 72 hrs by XTT assay. The class given is functional, cell-based. In a few lines: as §3
Data set [8] concerns HL-60. The experiment in a line: Antiproliferative activity against human HL-60 cells assessed as increase in daunorubicin activity at 100 uM after 72 hrs in presence of 15 nM of daunorubicin by XTT assay.

Chain of DNA topoisomerase 2-beta (Q02880 whole entry): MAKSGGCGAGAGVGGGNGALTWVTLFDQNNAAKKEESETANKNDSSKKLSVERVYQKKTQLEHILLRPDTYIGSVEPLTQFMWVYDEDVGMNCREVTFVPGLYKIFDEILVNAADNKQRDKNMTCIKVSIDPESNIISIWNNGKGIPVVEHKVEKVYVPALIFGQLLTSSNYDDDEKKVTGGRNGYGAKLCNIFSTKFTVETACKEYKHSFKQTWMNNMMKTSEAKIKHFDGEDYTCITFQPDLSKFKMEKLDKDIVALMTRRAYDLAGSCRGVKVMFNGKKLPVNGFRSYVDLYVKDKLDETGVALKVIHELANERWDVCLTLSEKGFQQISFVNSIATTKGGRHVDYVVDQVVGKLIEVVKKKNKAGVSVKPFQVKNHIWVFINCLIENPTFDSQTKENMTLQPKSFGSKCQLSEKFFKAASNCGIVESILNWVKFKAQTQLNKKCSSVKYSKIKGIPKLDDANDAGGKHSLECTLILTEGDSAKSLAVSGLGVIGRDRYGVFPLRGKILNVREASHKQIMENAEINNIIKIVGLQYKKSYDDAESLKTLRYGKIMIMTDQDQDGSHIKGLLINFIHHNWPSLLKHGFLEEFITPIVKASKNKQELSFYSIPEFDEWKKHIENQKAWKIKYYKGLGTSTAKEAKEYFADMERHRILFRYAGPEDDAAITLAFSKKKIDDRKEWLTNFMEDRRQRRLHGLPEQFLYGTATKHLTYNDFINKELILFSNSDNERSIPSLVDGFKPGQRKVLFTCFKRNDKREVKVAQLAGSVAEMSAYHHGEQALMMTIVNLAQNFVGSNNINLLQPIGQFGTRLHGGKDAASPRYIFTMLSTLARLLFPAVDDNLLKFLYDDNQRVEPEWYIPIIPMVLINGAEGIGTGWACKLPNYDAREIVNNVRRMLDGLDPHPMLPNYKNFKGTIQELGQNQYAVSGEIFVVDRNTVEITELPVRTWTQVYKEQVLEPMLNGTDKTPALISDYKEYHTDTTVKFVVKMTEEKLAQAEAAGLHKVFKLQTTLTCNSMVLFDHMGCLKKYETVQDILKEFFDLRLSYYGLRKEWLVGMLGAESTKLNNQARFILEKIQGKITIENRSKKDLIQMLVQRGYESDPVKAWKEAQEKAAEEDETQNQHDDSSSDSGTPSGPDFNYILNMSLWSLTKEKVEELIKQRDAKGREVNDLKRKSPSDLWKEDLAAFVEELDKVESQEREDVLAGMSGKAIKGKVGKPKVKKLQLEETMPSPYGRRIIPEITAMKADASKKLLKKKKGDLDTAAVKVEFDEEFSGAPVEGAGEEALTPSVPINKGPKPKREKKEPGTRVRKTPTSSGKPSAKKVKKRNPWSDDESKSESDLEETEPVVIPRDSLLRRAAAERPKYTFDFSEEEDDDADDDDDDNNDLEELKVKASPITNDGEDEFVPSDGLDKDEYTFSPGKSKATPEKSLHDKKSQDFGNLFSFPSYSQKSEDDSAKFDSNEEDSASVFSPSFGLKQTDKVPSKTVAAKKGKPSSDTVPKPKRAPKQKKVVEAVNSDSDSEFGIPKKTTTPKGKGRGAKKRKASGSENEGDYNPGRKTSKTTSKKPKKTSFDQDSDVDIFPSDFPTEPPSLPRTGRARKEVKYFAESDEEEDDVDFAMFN
Chain of DNA topoisomerase 2-alpha (P11388 whole entry): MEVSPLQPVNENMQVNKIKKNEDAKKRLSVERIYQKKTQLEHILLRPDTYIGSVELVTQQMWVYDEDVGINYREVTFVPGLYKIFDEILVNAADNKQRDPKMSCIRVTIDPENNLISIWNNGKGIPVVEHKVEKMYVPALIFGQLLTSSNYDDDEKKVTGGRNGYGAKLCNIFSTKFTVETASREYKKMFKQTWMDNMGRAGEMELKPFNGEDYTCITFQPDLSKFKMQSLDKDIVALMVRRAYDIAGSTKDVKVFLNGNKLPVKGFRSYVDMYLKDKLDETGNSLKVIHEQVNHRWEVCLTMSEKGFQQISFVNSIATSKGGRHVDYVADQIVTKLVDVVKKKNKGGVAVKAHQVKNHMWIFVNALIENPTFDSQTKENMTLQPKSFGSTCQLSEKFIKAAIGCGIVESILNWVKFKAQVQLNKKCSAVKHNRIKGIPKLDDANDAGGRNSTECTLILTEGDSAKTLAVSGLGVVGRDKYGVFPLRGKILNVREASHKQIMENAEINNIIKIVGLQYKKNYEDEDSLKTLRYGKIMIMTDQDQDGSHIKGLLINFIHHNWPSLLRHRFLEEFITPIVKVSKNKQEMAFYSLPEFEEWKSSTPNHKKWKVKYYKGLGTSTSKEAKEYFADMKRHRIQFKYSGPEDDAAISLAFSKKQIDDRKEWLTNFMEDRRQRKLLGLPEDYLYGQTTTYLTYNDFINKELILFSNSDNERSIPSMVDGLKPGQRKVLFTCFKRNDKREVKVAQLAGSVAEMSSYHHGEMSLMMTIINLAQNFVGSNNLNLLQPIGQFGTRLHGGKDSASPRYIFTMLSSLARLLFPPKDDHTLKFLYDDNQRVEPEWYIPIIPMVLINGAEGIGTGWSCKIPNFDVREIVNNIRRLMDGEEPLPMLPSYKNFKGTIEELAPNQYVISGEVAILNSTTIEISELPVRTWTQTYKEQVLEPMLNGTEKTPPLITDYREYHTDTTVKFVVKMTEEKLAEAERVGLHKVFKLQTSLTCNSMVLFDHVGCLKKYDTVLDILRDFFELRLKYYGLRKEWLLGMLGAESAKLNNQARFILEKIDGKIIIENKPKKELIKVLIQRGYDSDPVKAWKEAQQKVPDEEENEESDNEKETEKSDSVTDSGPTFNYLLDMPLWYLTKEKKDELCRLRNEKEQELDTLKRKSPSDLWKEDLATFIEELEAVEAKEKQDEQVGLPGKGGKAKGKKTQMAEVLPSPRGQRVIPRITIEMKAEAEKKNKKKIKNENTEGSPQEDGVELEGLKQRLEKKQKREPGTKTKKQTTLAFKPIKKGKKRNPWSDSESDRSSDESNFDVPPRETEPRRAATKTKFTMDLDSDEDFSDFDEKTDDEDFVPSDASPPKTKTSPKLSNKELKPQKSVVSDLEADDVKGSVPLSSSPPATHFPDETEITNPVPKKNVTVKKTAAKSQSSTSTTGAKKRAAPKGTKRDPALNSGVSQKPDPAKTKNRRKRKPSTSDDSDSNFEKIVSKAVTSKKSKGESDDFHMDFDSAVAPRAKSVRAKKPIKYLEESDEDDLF

Take `CC(C)(CN1CC(=O)NC(=O)C1)N1CC(=O)NC(=O)C1`: the outcome in [1] was inactive.

For the molecule `COc1cccc2c1C(=O)c1c(O)c3c(c(O)c1C2=O)C[C@@](O)(C(C)=O)C[C@@H]3O[C@H]1C[C@H](N)[C@H](O)[C@H](C)O1` [DAUNORUBICIN], the pIC50 (as a rule, −log10 of the IC50, conventionally taken in molar units) with HL-60 [2] was 7.82. Further, the Activity in data set [3] amounted to 40%.

Consider `C[C@@H](CN1CC(=O)NC(=O)C1)N1CC(=O)NC(=O)C1` [DEXRAZOXANE], for which the pEC50 (as a rule, −log10 of the EC50, conventionally taken in molar units) in data set [4] was 4.00. Further, the results for the pIC50 (in the data set with HL-60 [2]; on DNA topoisomerase 2-beta; in data set [6]) were 4.74, 4.30 and 4.40, respectively. In addition, the Activity in data set [5] worked out at 77%.

In the case of `O=C1CN(CC(O)CN2CC(=O)NC(=O)C2)CC(=O)N1`, in the data set with HL-60 [7], the outcome was Active.

`CN(CCN(C)C1CC(=O)NC1=O)C1CC(=O)NC1=O` (stereo unspecified): the outcome with HL-60 [7] and in the data set on HL-60 [8] was Active.
